Test results as given in ChEMBL document CHEMBL4130566, “χ-Space Screening of Dermorphin-Based Tetrapeptides through Use of Constrained Arylazepinone and Quinolinone Scaffolds” (ACS Med Chem Lett, 2017).
Square brackets hold non-standard residues; d marks the D form. Peptide text beside a SMILES is read from it.

What was measured:
[1] = target: Mu-type opioid receptor (Homo sapiens, UniProt P35372); test: Binding affinity to Mu-type opioid receptor (unknown origin)
[2] = target: Delta-type opioid receptor (Homo sapiens, UniProt P41143); test: Binding affinity to delta-type opioid receptor (unknown origin)
[3] = target: T1, Delta-type opioid receptor (Mus musculus, UniProt P32300); test: Agonist activity at delta-type opioid receptor in mouse vas deferens assessed as inhibition of electrically stimulated contractions; assay type: functional
In short: (§1)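 Guinea pig ileum (GPI) serves as the MOP-representative tissue and mouse vas deferens (MVD) as the DOP-representative tissue. Values are reported as IC50.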

[4] = organism: Mus musculus; test: Selectivity ratio of IC50 for mouse FLAG-tagged delta-type opioid receptor expressed in HEK293 cell membranes to IC50 for mouse FLAG-tagged Mu-type opioid receptor expressed in HEK293 cell membranes; assay type: cell-based
[5] = target: T2, Mu-type opioid receptor (Cavia porcellus, UniProt P97266); test: (§2) Agonist activity at mu-opioid receptor in guinea pig ileum assessed as inhibition of electrically induced contractions; assay type: functional; in short: as §1
[6] = target: Mu-type opioid receptor (Mus musculus, UniProt P42866); test: Displacement of [125I]-DAMGO from mouse FLAG-tagged Mu-type opioid receptor expressed in HEK293 cell membranes after 60 mins by gamma counting analysis
In short: (§3)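 Competitive radioligand displacement binding in HEK293 cells expressing MOP or DOP. The MOP-selective tracer is [125I]-DAMGO and the DOP-selective tracer is [125I]-Deltorphin II. Values are reported as IC50.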

[7] = target: T1, Delta-type opioid receptor; test: Displacement of [125I]-Deltorphin II from mouse FLAG-tagged delta-type opioid receptor expressed in HEK293 cell membranes after 60 mins by gamma counting analysis; in short: as §3
[8] = target: Delta-type opioid receptor (Mus musculus) (UniProt P32300); test: Antagonist activity at delta-type opioid receptor in mouse vas deferens assessed as inhibition of DPDPE-induced electrically stimulated contractions; assay type: functional
[9] = target: Mu-type opioid receptor (Cavia porcellus) (UniProt P97266); test: Antagonist activity at mu-opioid receptor in guinea pig ileum assessed as inhibition of TAPP-induced reduction in electrically stimulated contractions; assay type: functional
[10] = target: Mu-type opioid receptor (Cavia porcellus) (UniProt P97266); test: as §2; assay type: functional; in short: as §1
[11] = target: T1, Delta-type opioid receptor; test: Agonist activity at delta-type opioid receptor in ICR mouse vas deferens assessed as […] of electrically stimulated contractions after 3 mins post dose; assay type: functional
[12] = target: T2, Mu-type opioid receptor; test: Agonist activity at mu-opioid receptor in Hartley guinea pig ileum assessed as inhibition of electrically induced contractions after 3 mins post dose; assay type: functional; in short: as §1
[13] = target: T3, Delta-type opioid receptor (Rattus norvegicus, UniProt P33533); test: Displacement of [H][p-ClPhe4]-DPDPE from delta-type opioid receptor in Sprague-Dawley rat brain homogenates after 180 mins by scintillation counting
[14] = target: T4, Mu-type opioid receptor (Rattus norvegicus, UniProt P33535); test: Displacement of [3H]-CTOP from Mu-type opioid receptor in Sprague-Dawley rat brain homogenate after 180 mins by scintillation counting
[15] = target: T3, Delta-type opioid receptor; test: Displacement of [3H][Ile5,6]-deltorphin II from delta-type opioid receptor in Sprague-Dawley rat brain membranes; assay type: cell membranes, Membrane
[16] = target: T4, Mu-type opioid receptor; test: Displacement of [3H]naloxone from Mu-type opioid receptor in Sprague-Dawley rat brain membranes; assay type: cell membranes, Membrane

T1 sequence (P32300 whole entry): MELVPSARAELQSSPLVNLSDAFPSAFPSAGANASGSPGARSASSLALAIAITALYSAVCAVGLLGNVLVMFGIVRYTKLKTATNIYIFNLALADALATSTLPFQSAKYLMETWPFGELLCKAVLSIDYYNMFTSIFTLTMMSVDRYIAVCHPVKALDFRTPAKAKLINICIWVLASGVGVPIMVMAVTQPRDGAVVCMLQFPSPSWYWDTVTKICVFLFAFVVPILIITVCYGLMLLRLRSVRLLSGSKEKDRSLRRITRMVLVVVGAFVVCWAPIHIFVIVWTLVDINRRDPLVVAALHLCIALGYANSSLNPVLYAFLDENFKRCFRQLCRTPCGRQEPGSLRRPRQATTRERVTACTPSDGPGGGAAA
Chain of Mu-type opioid receptor (Cavia porcellus) (P97266 whole entry): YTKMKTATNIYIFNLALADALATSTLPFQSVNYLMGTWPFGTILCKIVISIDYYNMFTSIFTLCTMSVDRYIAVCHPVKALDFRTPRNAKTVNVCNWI
T2 sequence (P97266 whole entry): as above
Chain of Mu-type opioid receptor (Mus musculus, UniProt P42866) (P42866 whole entry): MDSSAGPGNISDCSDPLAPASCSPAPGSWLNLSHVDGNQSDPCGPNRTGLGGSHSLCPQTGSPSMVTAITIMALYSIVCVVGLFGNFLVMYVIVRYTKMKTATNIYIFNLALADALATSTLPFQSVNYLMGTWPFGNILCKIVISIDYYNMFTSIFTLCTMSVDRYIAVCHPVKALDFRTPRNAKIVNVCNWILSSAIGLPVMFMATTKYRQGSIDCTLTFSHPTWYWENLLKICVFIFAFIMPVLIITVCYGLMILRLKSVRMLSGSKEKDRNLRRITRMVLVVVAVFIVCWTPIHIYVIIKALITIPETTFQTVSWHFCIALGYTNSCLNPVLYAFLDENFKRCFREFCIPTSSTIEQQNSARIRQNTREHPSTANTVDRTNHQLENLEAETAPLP
T3 sequence (P33533 whole entry): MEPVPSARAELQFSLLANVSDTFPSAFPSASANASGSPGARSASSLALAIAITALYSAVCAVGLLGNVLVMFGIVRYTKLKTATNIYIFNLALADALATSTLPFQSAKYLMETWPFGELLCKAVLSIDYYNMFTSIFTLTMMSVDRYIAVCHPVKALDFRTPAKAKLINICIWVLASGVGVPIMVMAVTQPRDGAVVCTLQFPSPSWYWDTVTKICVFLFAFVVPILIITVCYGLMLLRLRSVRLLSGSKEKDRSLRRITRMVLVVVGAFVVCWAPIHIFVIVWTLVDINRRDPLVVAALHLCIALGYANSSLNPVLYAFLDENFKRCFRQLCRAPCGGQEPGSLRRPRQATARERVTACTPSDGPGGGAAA
Chain of Delta-type opioid receptor (Mus musculus) (P32300 whole entry): as the sequence (P32300 whole entry) above
T4 sequence (P33535 whole entry): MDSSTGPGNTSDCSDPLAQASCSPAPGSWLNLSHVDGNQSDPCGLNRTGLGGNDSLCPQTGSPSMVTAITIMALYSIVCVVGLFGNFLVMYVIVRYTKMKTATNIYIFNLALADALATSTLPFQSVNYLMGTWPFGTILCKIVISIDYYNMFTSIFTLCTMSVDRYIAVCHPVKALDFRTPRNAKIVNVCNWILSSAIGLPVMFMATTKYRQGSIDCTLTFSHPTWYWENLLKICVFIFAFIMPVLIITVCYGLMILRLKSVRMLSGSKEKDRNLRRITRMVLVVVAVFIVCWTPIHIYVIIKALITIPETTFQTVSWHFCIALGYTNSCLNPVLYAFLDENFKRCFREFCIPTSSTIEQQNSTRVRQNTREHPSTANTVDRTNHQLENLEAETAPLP
Chain of Mu-type opioid receptor (Homo sapiens, UniProt P35372) (P35372 whole entry): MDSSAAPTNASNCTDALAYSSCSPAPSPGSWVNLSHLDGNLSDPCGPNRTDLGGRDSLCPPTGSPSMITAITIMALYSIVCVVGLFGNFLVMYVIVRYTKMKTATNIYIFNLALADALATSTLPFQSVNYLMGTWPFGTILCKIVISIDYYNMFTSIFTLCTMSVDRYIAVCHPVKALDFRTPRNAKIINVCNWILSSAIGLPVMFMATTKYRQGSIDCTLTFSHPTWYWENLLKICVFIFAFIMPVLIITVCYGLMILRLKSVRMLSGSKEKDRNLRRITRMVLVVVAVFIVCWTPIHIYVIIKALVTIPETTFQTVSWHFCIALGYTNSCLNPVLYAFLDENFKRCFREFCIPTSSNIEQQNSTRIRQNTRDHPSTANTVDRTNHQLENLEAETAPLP
Chain of Delta-type opioid receptor (Homo sapiens, UniProt P41143) (P41143 whole entry): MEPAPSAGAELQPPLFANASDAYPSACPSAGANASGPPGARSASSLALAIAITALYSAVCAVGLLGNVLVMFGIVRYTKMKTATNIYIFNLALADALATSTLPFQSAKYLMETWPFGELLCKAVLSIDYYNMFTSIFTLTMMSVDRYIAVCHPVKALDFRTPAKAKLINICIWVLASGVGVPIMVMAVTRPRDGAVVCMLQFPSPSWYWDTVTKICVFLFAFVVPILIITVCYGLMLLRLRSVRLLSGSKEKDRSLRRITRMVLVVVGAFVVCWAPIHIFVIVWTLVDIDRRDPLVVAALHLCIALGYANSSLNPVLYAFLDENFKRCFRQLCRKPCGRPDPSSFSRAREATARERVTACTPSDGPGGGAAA

| SMILES | IC50 [3] | Ratio IC50 [4] | IC50 [5] | IC50 [6] | IC50 [7] | further results |
| --- | --- | --- | --- | --- | --- | --- |
| Cc1cc(O)cc(C)c1C[C@H](N)C(=O)N[C@H](CCCN=C(N)N)C(=O)N[C@H]1Cc2ccccc2CN(CC(N)=O)C1=O | – | – | – | – | – | Ki [1]: 0.15 nM; Ki [2]: 0.6 nM |
| Cc1cc(O)cc(C)c1C[C@H](N)C(=O)N[C@H](CCCNC(=N)N)C(=O)N[C@H]1Cc2ccc3ccccc3c2CN(CC(N)=O)C1=O | 114 nM | 70 | 21.4 nM | 2.19 nM | 153 nM | – |
| Cc1cc(O)cc(C)c1C[C@H](N)C(=O)N[C@H](C)C(=O)N[C@H]1Cc2cc3ccccc3cc2CN(CC(N)=O)C1=O | – | – | – | – | – | Ke [8]: 360 nM; Ke [9]: 5.53 nM |
| Cc1cc(O)cc(C)c1C[C@H](N)C(=O)N[C@H](CCCNC(=N)N)C(=O)N[C@H]1Cc2ccc(Br)cc2CN(CC(N)=O)C1=O | 8.51 nM | 80 | – | 0.76 nM | 60.7 nM | IC25 [10]: 22 nM |
| C[C@@H](NC(=O)[C@@H](N)Cc1ccc(O)cc1)C(=O)N[C@@H](Cc1ccccc1)C(=O)NCC(N)=O (H-Y[dA]FG-NH2) | – | – | – | – | – | IC50 [11]: 263 nM; IC50 [12]: 35 nM; IC50 [13]: 1250 nM; IC50 [14]: 36.7 nM |
| Cc1cc(O)cc(C)c1C[C@H](N)C(=O)N[C@H](C)C(=O)N[C@H]1Cc2ccc3ccccc3c2CN(CC(N)=O)C1=O | – | 94 | – | 1.78 nM | 167 nM | Ke [8]: 306 nM; Ke [9]: 2.88 nM |
| C[C@@H](NC(=O)[C@@H](N)Cc1ccc(O)cc1)C(=O)N[C@H]1Cc2ccccc2CN(CC(N)=O)C1=O | 47.1 nM | – | 50.4 nM | – | – | IC50 [15]: 15.8 nM; IC50 [16]: 34.4 nM |
| Cc1cc(O)cc(C)c1C[C@H](N)C(=O)N(C)[C@H](C)C(=O)N[C@H]1Cc2c(ccc3ccccc23)CN(CC(N)=O)C1=O | 1.09 nM | 4 | 0.43 nM | 0.35 nM | 1.47 nM | – |
| Cc1cc(O)cc(C)c1C[C@H](N)C(=O)N[C@H](C)C(=O)N[C@H]1Cc2c(ccc3ccccc23)CN(CC(N)=O)C1=O | 0.86 nM | 5 | 1.13 nM | 0.39 nM | 2.07 nM | – |
| Cc1cc(O)cc(C)c1C[C@H](N)C(=O)N[C@H](CCCNC(=N)N)C(=O)N[C@H]1Cc2c(ccc3ccccc23)CN(CC(N)=O)C1=O | 1.42 nM | 3 | 0.252 nM | 0.33 nM | 1 nM | – |
| Cc1cc(O)cc(C)c1C[C@H](N)C(=O)N[C@H](CCCNC(=N)N)C(=O)N[C@H]1Cc2ccccc2N(CC(N)=O)C1=O | 90.5 nM | 389 | – | 1.62 nM | 630 nM | IC35 [10]: 33.7 nM |
| C[C@@H](NC(=O)[C@@H](N)Cc1ccc(O)cc1)C(=O)N[C@@H](Cc1ccccc1)C(=O)NCC(=O)N[C@@H](Cc1ccc(O)cc1)C(=O)N1CCC[C@H]1C(=O)N[C@@H](CO)C(N)=O [DERMORPHIN] | – | – | 1.06 nM | – | – | – |
